In ChEMBL document CHEMBL3244395, “Antimycotic imidazoles. 2. Synthesis and antifungal properties of esters of 1-[2-hydroxy(mercapto)-2-phenylethyl]-1H-imidazoles” (J Med Chem, 1978):
In brackets after ≈: the same amount, converted by molar mass. Activity calls are given as the source filed them. The calls are words filed in the database; no cut-off is given here.

Experiments:
[1] = test system: Enterococcus faecalis; assay: Antibacterial activity against Streptococcus faecalis ATCC 14506 assessed as lowest concentration required for total inhibition by broth microdilution assay; type: functional; conditions: read-out: MIC100
Procedure, shortened: (§1)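 Broth microdilution against the listed ATCC […] strains. The value is the lowest concentration giving total inhibition. "<" marks the lowest level tested, and ">" marks partial growth at that dilution.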

[2] = test system: Cryptococcus neoformans; assay: Antifungal activity against Cryptococcus neoformans assessed as lowest concentration required for total inhibition by broth dilution assay; type: functional; conditions: read-out: MIC100
Procedure, shortened: (§2)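 Broth dilution against dermatophytes, C. albicans ATCC 10231 and 14053, and C. neoformans. The end point is the lowest concentration with total inhibition. "<" marks the lowest level tested, and ">" marks partial growth at that dilution.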

[3] = test system: Epidermophyton floccosum; assay: Antifungal activity against Epidermophyton floccosum assessed as lowest concentration required for total inhibition broth dilution assay; type: functional; conditions: read-out: MIC100; procedure, shortened: as §2
[4] = test system: Candida albicans; assay: Antifungal activity against Candida albicans ATCC 14053 assessed as lowest concentration required for total inhibition by broth dilution assay; type: functional; conditions: read-out: MIC100; procedure, shortened: as §2
[5] = Lipophilic-hydrophilic balance, Rm of the compound assessed as change in compound Rm to miconazole Rm by reverse-phase TLC method; type: physicochemical
[6] = test system: Staphylococcus aureus; assay: Antibacterial activity against Staphylococcus aureus ATCC 12600 assessed as lowest concentration required for total inhibition by broth microdilution assay; type: functional; conditions: read-out: MIC100; procedure, shortened: as §1
[7] = test system: Candida albicans; assay: Antifungal activity against Candida albicans ATCC 10231 assessed as lowest concentration required for total inhibition by broth dilution assay; type: functional; conditions: read-out: MIC100; procedure, shortened: as §2
[8] = test system: Trichophyton mentagrophytes; assay: Antifungal activity against Trichophyton mentagrophytes assessed as lowest concentration required for total inhibition broth dilution assay; type: functional; conditions: read-out: MIC100; procedure, shortened: as §2
[9] = test system: Pasteurella multocida; assay: Antibacterial activity against Pasteurella multocida ATCC 19427 assessed as lowest concentration required for total inhibition by broth microdilution assay; type: functional; conditions: read-out: MIC100; procedure, shortened: as §1
[10] = test system: Cutibacterium acnes; assay: Antibacterial activity against Corynebacterium acnes ATCC 11828 assessed as lowest concentration required for total inhibition by broth microdilution assay; type: functional; conditions: read-out: MIC100; procedure, shortened: as §1
[11] = test system: Candida albicans; assay: Antifungal activity against Candida albicans in mouse vaginal infection model compound applied intravaginally as 2% formulation in an aqueous propylene glycol cream for 4 days bid; type: functional, organism-based; conditions: Vagina
Procedure, shortened: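 Mice with vaginal C. albicans infection, following Wildfeuer's method. The compound was applied intravaginally as a 2% formulation in an aqueous propylene glycol cream, twice daily for 4 days. Read-out was animals cured over total number infected.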

[12] = test system: Erysipelothrix rhusiopathiae; assay: Antibacterial activity against Erysipelothrix insidiosa ATCC 19414 assessed as lowest concentration required for total inhibition by broth microdilution assay; type: functional; conditions: read-out: MIC100; procedure, shortened: as §1
[13] = test system: Nannizzia gypsea; assay: Antifungal activity against Microsporum gypseum assessed as lowest concentration required for total inhibition broth dilution assay; type: functional; conditions: read-out: MIC100; procedure, shortened: as §2
[14] = test system: Microsporum audouinii; assay: Antifungal activity against Microsporum audouinii assessed as lowest concentration required for total inhibition broth dilution assay; type: functional; conditions: read-out: MIC100; procedure, shortened: as §2
[15] = silicone oil-impregnated silica gel, MeCN-H2O-AcOH

MIC [1]	MIC [2]	MIC [3]	MIC [4]	deltaRm [5, 15]	MIC [6]	MIC [7]	MIC [8]	MIC [9]	MIC [10]	MIC [12]	MIC [13]	MIC [14]	deltaRm ([5]; octanol/water)	SMILES	Activity [11]
–	–	10 µg/mL	> 100 µg/mL	-0.52	–	> 100 µg/mL	10 µg/mL	–	–	–	–	100 µg/mL	–	O=C(O)C(=O)O.O=C(Oc1ccc(Cl)cc1)OC(Cn1ccnc1)c1ccc(Cl)cc1 (stereo not given)	–
–	–	1 µg/mL	50 µg/mL	–	–	50 µg/mL	10 µg/mL	–	–	–	–	10 µg/mL	-0.42	O=C(Cc1ccc(Cl)cc1)OC(Cn1ccnc1)c1ccc(Cl)cc1.O=C(O)C(=O)O (stereo not given)	–
–	1 µg/mL	< 0.1 µg/mL	50 µg/mL	-0.27	–	50 µg/mL	< 0.1 µg/mL	–	–	–	–	5 µg/mL	–	CCOC(=S)SC(Cn1ccnc1)c1ccc(Cl)cc1Cl.O=[N+]([O-])O (stereo not given)	–
30 µg/mL	< 1 µg/mL	< 0.1 µg/mL	10 µg/mL	0.44	3 µg/mL	10 µg/mL	10 µg/mL	1 µg/mL	100 µg/mL	30 µg/mL	30 µg/mL	–	–	CCCCCCCC(=O)SC(Cn1ccnc1)c1ccc(Cl)cc1Cl.O=C(O)C(=O)O (stereo not given)	inactive

The remaining lines, values behind:

SMILES	MIC [1]	MIC [2]	MIC [3]	MIC [4]	deltaRm [5, 15]	MIC [6]	MIC [7]	MIC [8]	MIC [9]	MIC [10]	MIC [12]	MIC [13]	MIC [14]	deltaRm ([5]; octanol/water)	Activity [11]
O=C(SC(Cn1ccnc1)c1ccc(Cl)cc1Cl)c1ccc(Cl)cc1.O=[N+]([O-])O (stereo not given)	100 µg/mL	< 1 µg/mL	< 0.1 µg/mL	10 µg/mL	-0.03	3 µg/mL	10 µg/mL	10 µg/mL	1 µg/mL	> 100 µg/mL	> 100 µg/mL	30 µg/mL	–	–	Active
O=C(OC(Cn1ccnc1)c1ccc(Cl)cc1)c1ccc(Cl)cc1.O=[N+]([O-])O (stereo not given)	–	10 µg/mL	100 µg/mL	> 100 µg/mL	-0.31	–	> 100 µg/mL	> 100 µg/mL	–	–	–	–	100 µg/mL	–	–
O=C(O)C(=O)O.O=C(OC(Cn1ccnc1)c1ccc(Cl)cc1)c1ccccc1Cl (stereo not given)	–	–	5 µg/mL	100 µg/mL	-0.49	–	100 µg/mL	10 µg/mL	–	–	–	–	50 µg/mL	–	–
Clc1ccc(COC(Cn2ccnc2)c2ccc(Cl)cc2Cl)c(Cl)c1 (stereo not given) [MICONAZOLE]	10 µg/mL (≈ 24 µM)	< 0.3 µg/mL	< 0.1 µg/mL	30 µg/mL (≈ 72.1 µM)	0	1 µg/mL (≈ 2.4 µM)	30 µg/mL (≈ 72.1 µM)	3 µg/mL (≈ 7.21 µM)	< 0.1 µg/mL	10 µg/mL (≈ 24 µM)	3 µg/mL (≈ 7.21 µM)	3 µg/mL (≈ 7.21 µM)	–	–	Active
O=C(O)C(=O)O.O=C(OC(Cn1ccnc1)c1ccc(Cl)cc1Cl)c1ccc([N+](=O)[O-])cc1 (stereo not given)	–	–	0.33 µg/mL	> 300 µg/mL	-0.54	–	> 300 µg/mL	10 µg/mL	–	–	–	–	33 µg/mL	–	–
CCCCCC(=O)SC(Cn1ccnc1)c1ccc(Cl)cc1Cl.O=[N+]([O-])O (stereo not given)	–	1 µg/mL	< 0.1 µg/mL	30 µg/mL	-0.05	–	100 µg/mL	30 µg/mL	–	–	–	30 µg/mL	–	–	inactive
